# Test results taken from ChEMBL document CHEMBL1136943, “Nocathiacin analogs: Synthesis and antibacterial activity of novel water-soluble amides” (Bioorg Med Chem Lett, 2009).
# How the values were obtained:
# [1] = Aqueous solubility by lyophilization solubility assay; assay type: physicochemical
# Outline: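 Amorphous powders from lyophilized material, as TFA salts; aqueous solubility measured by nephelometry.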
# [2] = test system: Staphylococcus aureus; test: Antibacterial activity against Staphylococcus aureus infected in mouse model assessed as reduction of >= 2 log 10 cfu kidney burden; assay type: functional
# Outline: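 Systemic S. aureus infection mouse model (SATOA). Compounds were given iv; […]. Kidney bacterial burden (cfu) was compared with untreated control. ED99 is the dose giving a reduction of at least 2 log10 cfu in kidney burden.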
# [3] = test system: Streptococcus pneumoniae; test: Antibacterial activity against Streptococcus pneumoniae CL2883 in liquid culture by turbidity method; assay type: functional
# Outline: (§1)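 MIC is the lowest concentration giving 100% inhibition of bacterial growth in liquid culture, read by turbidity.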
# [4] = test system: Staphylococcus aureus; test: Antibacterial activity against Staphylococcus aureus MB2865 in liquid culture by turbidity method; assay type: functional; outline: as §1
# [5] = test system: Enterococcus faecalis; test: Antibacterial activity against Enterococcus faecalis C21560 in liquid culture by turbidity method; assay type: functional; outline: as §1
Structure (SMILES),solubility [1],ED99 [2],MIC [3],MIC [4],MIC [5]
CO/C(C)=C1/NC(=O)[C@H]([C@@H](C)O)NC(=O)c2csc(n2)-c2cc(O)c(-c3nc(C(=O)NCCCN4CCOCC4)cs3)nc2-c2csc(n2)[C@@H]2COC(=O)c3c4c5c(cccc5n3O)COC(=O)[C@@H](O[C@H]3C[C@](C)(O)[C@H](N(C)C)[C@H](C)O3)[C@@H](OC4)[C@H](NC(=O)c3csc1n3)c1nc(cs1)C(=O)N2.O=C(O)C(F)(F)F,> 10000 µg/mL,,,,
CO/C(C)=C1/NC(=O)[C@H]([C@@H](C)O)NC(=O)c2csc(n2)-c2cc(O)c(-c3nc(C(=O)NCC(=O)N4CCN(C)CC4)cs3)nc2-c2csc(n2)[C@@H]2COC(=O)c3c4c5c(cccc5n3O)COC(=O)[C@@H](O[C@H]3C[C@](C)(O)[C@H](N(C)C)[C@H](C)O3)[C@@H](OC4)[C@H](NC(=O)c3csc1n3)c1nc(cs1)C(=O)N2,,0.13 mg/kg,0.48 ng/mL,0.0038 µg/mL,0.03 µg/mL
CO/C(C)=C1/NC(=O)[C@H]([C@@H](C)O)NC(=O)c2csc(n2)-c2cc(O)c(-c3nc(C(=O)NCCNC(=O)CN4CCOCC4)cs3)nc2-c2csc(n2)[C@@H]2COC(=O)c3c4c5c(cccc5n3O)COC(=O)[C@@H](O[C@H]3C[C@](C)(O)[C@H](N(C)C)[C@H](C)O3)[C@@H](OC4)[C@H](NC(=O)c3csc1n3)c1nc(cs1)C(=O)N2.O=C(O)C(F)(F)F,> 10000 µg/mL,,,,
CO/C(C)=C1/NC(=O)[C@H]([C@@H](C)O)NC(=O)c2csc(n2)-c2cc(O)c(-c3nc(C(=O)NCCNC(=O)c4cc(O)cc(O)c4)cs3)nc2-c2csc(n2)[C@@H]2COC(=O)c3c4c5c(cccc5n3O)COC(=O)[C@@H](O[C@H]3C[C@](C)(O)[C@H](N(C)C)[C@H](C)O3)[C@@H](OC4)[C@H](NC(=O)c3csc1n3)c1nc(cs1)C(=O)N2,,,,> 1 µg/mL,> 1 µg/mL
CO/C(C)=C1/NC(=O)[C@H]([C@@H](C)O)NC(=O)c2csc(n2)-c2cc(O)c(-c3nc(C(=O)N4CCN(CC(=O)N(C)C)CC4)cs3)nc2-c2csc(n2)[C@@H]2COC(=O)c3c4c5c(cccc5n3O)COC(=O)[C@@H](O[C@H]3C[C@](C)(O)[C@H](N(C)C)[C@H](C)O3)[C@@H](OC4)[C@H](NC(=O)c3csc1n3)c1nc(cs1)C(=O)N2.O=C(O)C(F)(F)F,> 10000 µg/mL,,,,
CO/C(C)=C1/NC(=O)[C@H]([C@@H](C)O)NC(=O)c2csc(n2)-c2cc(O)c(-c3nc(C(=O)NCCNC(=O)CN(C)C)cs3)nc2-c2csc(n2)[C@@H]2COC(=O)c3c4c5c(cccc5n3O)COC(=O)[C@@H](O[C@H]3C[C@](C)(O)[C@H](N(C)C)[C@H](C)O3)[C@@H](OC4)[C@H](NC(=O)c3csc1n3)c1nc(cs1)C(=O)N2.O=C(O)C(F)(F)F,> 10000 µg/mL,,,,
C=C(NC(=O)c1csc(-c2nc3c(cc2O)-c2nc(cs2)C(=O)N[C@@H]([C@@H](C)O)C(=O)N/C(=C(\C)OC)c2nc(cs2)C(=O)N[C@@H]2c4nc(cs4)C(=O)N[C@@H](COC(=O)c4c5c6c(cccc6n4O)COC(=O)[C@@H](O[C@H]4C[C@](C)(O)[C@H](N(C)C)[C@H](C)O4)[C@H]2OC5)c2nc-3cs2)n1)C(N)=O.O=C(O)C(F)(F)F [NOCATHIACIN I],340 µg/mL,,,,
CO/C(C)=C1/NC(=O)[C@H]([C@@H](C)O)NC(=O)c2csc(n2)-c2cc(O)c(-c3nc(C(=O)NCCCN(C)C)cs3)nc2-c2csc(n2)[C@@H]2COC(=O)c3c4c5c(cccc5n3O)COC(=O)[C@@H](O[C@H]3C[C@](C)(O)[C@H](N(C)C)[C@H](C)O3)[C@@H](OC4)[C@H](NC(=O)c3csc1n3)c1nc(cs1)C(=O)N2,,>0.5 mg/kg,0.95 ng/mL,0.06 µg/mL,0.12 µg/mL
CO/C(C)=C1/NC(=O)[C@H]([C@@H](C)O)NC(=O)c2csc(n2)-c2cc(O)c(-c3nc(C(=O)N4CCN(C)CC4)cs3)nc2-c2csc(n2)[C@@H]2COC(=O)c3c4c5c(cccc5n3O)COC(=O)[C@@H](O[C@H]3C[C@](C)(O)[C@H](N(C)C)[C@H](C)O3)[C@@H](OC4)[C@H](NC(=O)c3csc1n3)c1nc(cs1)C(=O)N2.O=C(O)C(F)(F)F,> 10000 µg/mL,,,,
CO/C(C)=C1/NC(=O)[C@H]([C@@H](C)O)NC(=O)c2csc(n2)-c2cc(O)c(-c3nc(C(=O)NCCCN4CCN(C)CC4)cs3)nc2-c2csc(n2)[C@@H]2COC(=O)c3c4c5c(cccc5n3O)COC(=O)[C@@H](O[C@H]3C[C@](C)(O)[C@H](N(C)C)[C@H](C)O3)[C@@H](OC4)[C@H](NC(=O)c3csc1n3)c1nc(cs1)C(=O)N2.O=C(O)C(F)(F)F,> 10000 µg/mL,,,,
CO/C(C)=C1/NC(=O)[C@H]([C@@H](C)O)NC(=O)c2csc(n2)-c2cc(O)c(-c3nc(C(=O)NCC(=O)N4CCN(C)CC4)cs3)nc2-c2csc(n2)[C@@H]2COC(=O)c3c4c5c(cccc5n3O)COC(=O)[C@@H](O[C@H]3C[C@](C)(O)[C@H](N(C)C)[C@H](C)O3)[C@@H](OC4)[C@H](NC(=O)c3csc1n3)c1nc(cs1)C(=O)N2.O=C(O)C(F)(F)F,> 10000 µg/mL,,,,
CO/C(C)=C1/NC(=O)[C@H]([C@@H](C)O)NC(=O)c2csc(n2)-c2cc(O)c(-c3nc(C(=O)N4CCN(CC(=O)N(C)C)CC4)cs3)nc2-c2csc(n2)[C@@H]2COC(=O)c3c4c5c(cccc5n3O)COC(=O)[C@@H](O[C@H]3C[C@](C)(O)[C@H](N(C)C)[C@H](C)O3)[C@@H](OC4)[C@H](NC(=O)c3csc1n3)c1nc(cs1)C(=O)N2,,,3.8 ng/mL,0.12 µg/mL,0.25 µg/mL
CO/C(C)=C1/NC(=O)[C@H]([C@@H](C)O)NC(=O)c2csc(n2)-c2cc(O)c(-c3nc(C(=O)NCCNCC(O)CO)cs3)nc2-c2csc(n2)[C@@H]2COC(=O)c3c4c5c(cccc5n3O)COC(=O)[C@@H](O[C@H]3C[C@](C)(O)[C@H](N(C)C)[C@H](C)O3)[C@@H](OC4)[C@H](NC(=O)c3csc1n3)c1nc(cs1)C(=O)N2.O=C(O)C(F)(F)F (stereo not given in full),10000 µg/mL,,,,
CO/C(C)=C1/NC(=O)[C@H]([C@@H](C)O)NC(=O)c2csc(n2)-c2cc(O)c(-c3nc(C(=O)NCCN)cs3)nc2-c2csc(n2)[C@@H]2COC(=O)c3c4c5c(cccc5n3O)COC(=O)[C@@H](O[C@H]3C[C@](C)(O)[C@H](N(C)C)[C@H](C)O3)[C@@H](OC4)[C@H](NC(=O)c3csc1n3)c1nc(cs1)C(=O)N2,,,60 ng/mL,0.5 µg/mL,2 µg/mL
CO/C(C)=C1/NC(=O)[C@H]([C@@H](C)O)NC(=O)c2csc(n2)-c2cc(O)c(-c3nc(C(=O)N(C)CCN(C)C)cs3)nc2-c2csc(n2)[C@@H]2COC(=O)c3c4c5c(cccc5n3O)COC(=O)[C@@H](O[C@H]3C[C@](C)(O)[C@H](N(C)C)[C@H](C)O3)[C@@H](OC4)[C@H](NC(=O)c3csc1n3)c1nc(cs1)C(=O)N2,,>0.5 mg/kg,3.8 ng/mL,0.06 µg/mL,0.12 µg/mL
CO/C(C)=C1/NC(=O)[C@H]([C@@H](C)O)NC(=O)c2csc(n2)-c2cc(O)c(-c3nc(C(=O)NCCNC(N)=O)cs3)nc2-c2csc(n2)[C@@H]2COC(=O)c3c4c5c(cccc5n3O)COC(=O)[C@@H](O[C@H]3C[C@](C)(O)[C@H](N(C)C)[C@H](C)O3)[C@@H](OC4)[C@H](NC(=O)c3csc1n3)c1nc(cs1)C(=O)N2.O=C(O)C(F)(F)F,< 10000 µg/mL,,,,
CO/C(C)=C1/NC(=O)[C@H]([C@@H](C)O)NC(=O)c2csc(n2)-c2cc(O)c(-c3nc(C(=O)NCCN(C)C)cs3)nc2-c2csc(n2)[C@@H]2COC(=O)c3c4c5c(cccc5n3O)COC(=O)[C@@H](O[C@H]3C[C@](C)(O)[C@H](N(C)C)[C@H](C)O3)[C@@H](OC4)[C@H](NC(=O)c3csc1n3)c1nc(cs1)C(=O)N2.O=C(O)C(F)(F)F,> 10000 µg/mL,,,,
CO/C(C)=C1/NC(=O)[C@H]([C@@H](C)O)NC(=O)c2csc(n2)-c2cc(O)c(-c3nc(C(=O)N(C)CCN(C)C)cs3)nc2-c2csc(n2)[C@@H]2COC(=O)c3c4c5c(cccc5n3O)COC(=O)[C@@H](O[C@H]3C[C@](C)(O)[C@H](N(C)C)[C@H](C)O3)[C@@H](OC4)[C@H](NC(=O)c3csc1n3)c1nc(cs1)C(=O)N2.O=C(O)C(F)(F)F,> 10000 µg/mL,,,,
CO/C(C)=C1/NC(=O)[C@H]([C@@H](C)O)NC(=O)c2csc(n2)-c2cc(O)c(-c3nc(C(=O)NCCNC(N)=O)cs3)nc2-c2csc(n2)[C@@H]2COC(=O)c3c4c5c(cccc5n3O)COC(=O)[C@@H](O[C@H]3C[C@](C)(O)[C@H](N(C)C)[C@H](C)O3)[C@@H](OC4)[C@H](NC(=O)c3csc1n3)c1nc(cs1)C(=O)N2,,,7.5 ng/mL,0.06 µg/mL,0.5 µg/mL
CO/C(C)=C1/NC(=O)[C@H]([C@@H](C)O)NC(=O)c2csc(n2)-c2cc(O)c(-c3nc(C(=O)NCCCN(C)C)cs3)nc2-c2csc(n2)[C@@H]2COC(=O)c3c4c5c(cccc5n3O)COC(=O)[C@@H](O[C@H]3C[C@](C)(O)[C@H](N(C)C)[C@H](C)O3)[C@@H](OC4)[C@H](NC(=O)c3csc1n3)c1nc(cs1)C(=O)N2.O=C(O)C(F)(F)F,> 10000 µg/mL,,,,
CO/C(C)=C1/NC(=O)[C@H]([C@@H](C)O)NC(=O)c2csc(n2)-c2cc(O)c(-c3nc(C(=O)NCCN)cs3)nc2-c2csc(n2)[C@@H]2COC(=O)c3c4c5c(cccc5n3O)COC(=O)[C@@H](O[C@H]3C[C@](C)(O)[C@H](N(C)C)[C@H](C)O3)[C@@H](OC4)[C@H](NC(=O)c3csc1n3)c1nc(cs1)C(=O)N2.O=C(O)C(F)(F)F,> 10000 µg/mL,,,,
CO/C(C)=C1/NC(=O)[C@H]([C@@H](C)O)NC(=O)c2csc(n2)-c2cc(O)c(-c3nc(C(=O)NCCNCC(O)CO)cs3)nc2-c2csc(n2)[C@@H]2COC(=O)c3c4c5c(cccc5n3O)COC(=O)[C@@H](O[C@H]3C[C@](C)(O)[C@H](N(C)C)[C@H](C)O3)[C@@H](OC4)[C@H](NC(=O)c3csc1n3)c1nc(cs1)C(=O)N2 (stereo not given in full),,,125 ng/mL,0.5 µg/mL,2 µg/mL
